In ChEMBL document CHEMBL1773060, “Two-step synthesis of novel, bioactive derivatives of the ubiquitous cofactor nicotinamide adenine dinucleotide (NAD)” (J Med Chem, 2011) one finds IC50 data, which are given here for 6 molecules.

Each structure is given as a SMILES string.

Assay [1] deals with T1, NAD-dependent protein deacetylase sirtuin-2 (Homo sapiens, UniProt Q8IXJ6).
T1 sequence (Q8IXJ6 whole entry): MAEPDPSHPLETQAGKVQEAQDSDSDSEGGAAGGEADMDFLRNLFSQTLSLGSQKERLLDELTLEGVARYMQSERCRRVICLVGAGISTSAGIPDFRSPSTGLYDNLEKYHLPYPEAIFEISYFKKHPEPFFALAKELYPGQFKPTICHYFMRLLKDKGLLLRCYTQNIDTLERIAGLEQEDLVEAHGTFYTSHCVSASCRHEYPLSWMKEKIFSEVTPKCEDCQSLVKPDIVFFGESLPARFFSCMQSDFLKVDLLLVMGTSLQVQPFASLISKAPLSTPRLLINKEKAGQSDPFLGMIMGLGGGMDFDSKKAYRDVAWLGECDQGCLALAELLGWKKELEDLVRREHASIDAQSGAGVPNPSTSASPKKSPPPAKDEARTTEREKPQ
As to the kind of experiment: Inhibition of human recombinant N-terminally His6-tagged SIRT2 after 4 hrs by homogeneous fluorescent deacetylase assay. The method, boiled down:
(§1)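 Recombinant enzyme incubated with Z-(Ac)Lys-AMC (10.5 μM), NAD (500 μM) and inhibitor added from DMSO stock, 4 h at 37 °C. Enzyme amount set for 10–30% substrate conversion without inhibitor. Trypsin (1 mg/mL) plus nicotinamide (8 mM) added, 20 min at 37 °C. Fluorescence read at ex 390/em 460 nm. Inhibition calculated from remaining substrate versus no-inhibitor control. Run at least in duplicate.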

For assay [2], the target named is T2, NAD-dependent protein deacetylase sirtuin-1 (Homo sapiens, UniProt Q96EB6).
T2 sequence (Q96EB6 whole entry): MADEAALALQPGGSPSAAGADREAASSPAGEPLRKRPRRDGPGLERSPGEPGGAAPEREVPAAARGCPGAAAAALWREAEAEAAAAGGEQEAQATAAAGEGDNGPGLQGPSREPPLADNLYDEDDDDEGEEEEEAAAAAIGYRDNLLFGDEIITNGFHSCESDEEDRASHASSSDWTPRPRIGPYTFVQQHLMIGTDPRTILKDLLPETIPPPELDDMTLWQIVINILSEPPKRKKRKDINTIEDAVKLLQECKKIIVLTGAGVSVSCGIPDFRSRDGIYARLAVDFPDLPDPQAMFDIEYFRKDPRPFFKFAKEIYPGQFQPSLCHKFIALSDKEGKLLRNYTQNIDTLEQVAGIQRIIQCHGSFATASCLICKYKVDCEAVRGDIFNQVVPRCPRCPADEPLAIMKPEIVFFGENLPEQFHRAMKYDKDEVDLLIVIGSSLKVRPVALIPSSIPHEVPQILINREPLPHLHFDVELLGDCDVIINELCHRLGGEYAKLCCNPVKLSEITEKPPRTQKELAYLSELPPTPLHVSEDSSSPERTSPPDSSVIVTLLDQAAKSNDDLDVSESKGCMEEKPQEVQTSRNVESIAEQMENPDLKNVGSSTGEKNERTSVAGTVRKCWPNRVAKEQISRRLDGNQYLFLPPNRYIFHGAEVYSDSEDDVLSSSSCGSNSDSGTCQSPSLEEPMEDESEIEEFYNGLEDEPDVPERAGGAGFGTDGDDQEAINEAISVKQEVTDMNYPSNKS
As to the kind of experiment: Inhibition of human recombinant GST-tagged SIRT1 after 4 hrs by homogeneous fluorescent deacetylase assay. The method in brief:
as §1

What is called IC50 is the midpoint of a concentration-inhibition curve. `COc1ccc(-c2nc3c(N)ncnc3n2[C@@H]2O[C@H](COP(=O)(O)OP(=O)([O-])OC[C@H]3O[C@@H]([n+]4cccc(C(N)=O)c4)[C@H](O)[C@@H]3O)[C@@H](O)[C@H]2O)cc1`: the IC50 in assay [1] is 43 µM. The same measure, in the same setting: to `NC(=O)c1ccc[n+]([C@@H]2O[C@H](COP(=O)([O-])OP(=O)(O)OC[C@H]3O[C@@H](n4c(-c5ccc(Cl)cc5)nc5c(N)ncnc54)[C@H](O)[C@@H]3O)[C@@H](O)[C@H]2O)c1` belongs 35 µM. `Cc1ccc(-c2nc3c(N)ncnc3n2[C@@H]2O[C@H](COP(=O)(O)OP(=O)([O-])OC[C@H]3O[C@@H]([n+]4cccc(C(N)=O)c4)[C@H](O)[C@@H]3O)[C@@H](O)[C@H]2O)cc1`: the IC50 in assay [1] turned out to be 52 µM. With `NC(=O)c1ccc[n+]([C@@H]2O[C@H](COP(=O)([O-])OP(=O)(O)OC[C@H]3O[C@@H](n4c(Br)nc5c(N)ncnc54)[C@H](O)[C@@H]3O)[C@@H](O)[C@H]2O)c1`, the half-maximal inhibitory concentration (IC50) in assay [1] is 28 µM. The same measure, in the same setting: as for `NC(=O)c1ccc[n+]([C@@H]2O[C@H](COP(=O)([O-])OP(=O)(O)OC[C@H]3O[C@@H](n4c(-c5ccccc5)nc5c(N)ncnc54)[C@H](O)[C@@H]3O)[C@@H](O)[C@H]2O)c1`, the figure is 123 µM. Regarding `Nc1ncnc2c1nc(-c1ccccc1)n2[C@@H]1O[C@H](COP(=O)(O)O)[C@@H](O)[C@H]1O`, the IC50 in assay [2] amounted to 31 µM; in assay [1] it was 29 µM.
